The values that follow come from ChEMBL document CHEMBL3244337, “Antiallergic activity of tetracyclic derivatives of quinoline-2-carboxylic acid. 2. Some benzothienoquinolinecarboxylic acids” (1978).

The test system of the first assay is Rattus norvegicus. The assay is described as follows: Antiallergic activity in ip dosed Sprague-Dawley rat assessed as compound required to > 50% inhibition of egg albumin/Bordetulla pertusis antibody-induced passive sensitization treated 5 mins before induction by passive cutaneous anaphylaxis assay. It counts as functional.
Details: not given
Summed up:
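Passive cutaneous anaphylaxis in Sprague-Dawley rats. Intradermal anti-egg-albumin antibody was left for 24 h, then compound was given ip 5 min before iv antigen and Evans blue, with six animals per dose. Initial doses were 25, 10 or 5 mg/kg, then a descending series down to 0.156 mg/kg. MED is the lowest dose giving >50% inhibition of weal area versus untreated rats, p ≤ 0.05 (Student's t test).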
On to `COc1ccc2sc3ccc4[nH]c(C(=O)O)cc(=O)c4c3c2c1`, for which the “MED>50” value is >5 mg/kg.
As to `O=C(O)c1cc(=O)c2c(ccc3sc4ccc(F)cc4c32)[nH]1`, the “MED>50” value is >5 mg/kg.
Consider `O=C(O)c1cc(=O)c2ccc3sc4ccccc4c3c2[nH]1`, for which the “MED>50” value was >10 mg/kg.
Consider `O=C(O)c1cc(=O)c2ccc3c(c2[nH]1)-c1ccccc1S3(=O)=O`, for which the “MED>50” value was 5 mg/kg.
`O=C(O)c1cc(=O)c2ccc3c(c2[nH]1)S(=O)(=O)c1ccccc1-3`: the “MED>50” value is >25 mg/kg.
Regarding `O=C(O)c1cc(=O)c2c(ccc3c4ccccc4sc32)[nH]1`, the “MED>50” value is >10 mg/kg.
The same measure, in the same setting: in the case of `O=C(O)c1cc(=O)c2c3c(ccc2[nH]1)-c1ccccc1S3(=O)=O` it was >10 mg/kg; in that of `O=C(O)c1cc(=O)c2cc3c(cc2[nH]1)S(=O)(=O)c1ccccc1-3`, 2.5 mg/kg; in that of `O=C(O)c1cc(=O)c2c(ccc3sc4ccccc4c32)[nH]1`, 5 mg/kg.
On the same count and under the same terms, in the case of `O=C(O)c1cc(=O)c2c(ccc3sc4ccc(Br)cc4c32)[nH]1` it was >10 mg/kg.
Still for that read-out and setting: the figure for `O=C(O)c1cc(=O)c2c(ccc3sc4ccc(Cl)cc4c32)[nH]1` is >10 mg/kg; for `Cc1ccc2sc3ccc4[nH]c(C(=O)O)cc(=O)c4c3c2c1` it is >10 mg/kg.
In the case of `O=C(O)c1cc(=O)c2c(ccc3sc4c(Cl)cccc4c32)[nH]1`, the “MED>50” value was >10 mg/kg.
Take `COc1cccc2c1sc1ccc3[nH]c(C(=O)O)cc(=O)c3c12`: the “MED>50” value is >5 mg/kg.
Take `Cc1cccc2c1sc1ccc3[nH]c(C(=O)O)cc(=O)c3c12`: the “MED>50” value is >5 mg/kg.
For `O=C(O)c1cc(=O)c2c(cc(Cl)c3sc4ccccc4c32)[nH]1`, the “MED>50” value was >10 mg/kg.
In the case of `COc1cc2[nH]c(C(=O)O)cc(=O)c2c2c1sc1ccccc12`, the “MED>50” value was >10 mg/kg.
In the case of `O=C(O)c1cc(=O)c2c3c(ccc2[nH]1)S(=O)(=O)c1ccc(Br)cc1-3`, the “MED>50” value was >10 mg/kg.
For `O=C(O)c1cc(=O)c2c3c(ccc2[nH]1)S(=O)(=O)c1ccc(Cl)cc1-3`, the “MED>50” value is >10 mg/kg.
Consider `Cc1ccc2c(c1)-c1c(ccc3[nH]c(C(=O)O)cc(=O)c13)S2(=O)=O`, for which the “MED>50” value came out at 10 mg/kg.
With `COc1ccc2c(c1)-c1c(ccc3[nH]c(C(=O)O)cc(=O)c13)S2(=O)=O`, the “MED>50” value amounted to 2.5 mg/kg.
Same read-out and setting: in the case of `CCCCCCOc1ccc2c(c1)-c1c(ccc3[nH]c(C(=O)O)cc(=O)c13)S2(=O)=O` it was >10 mg/kg; in that of `O=C(O)c1cc(=O)c2c3c(ccc2[nH]1)S(=O)(=O)c1ccc(F)cc1-3`, 5 mg/kg.
In the case of `O=C(O)c1cc(=O)c2c3c(ccc2[nH]1)S(=O)(=O)c1c(Cl)cccc1-3`, the “MED>50” value turned out to be 5 mg/kg.
As to `COc1cccc2c1S(=O)(=O)c1ccc3[nH]c(C(=O)O)cc(=O)c3c1-2`, the “MED>50” value came to 2.5 mg/kg.
Still for that read-out and setting: in the case of `Cc1cccc2c1S(=O)(=O)c1ccc3[nH]c(C(=O)O)cc(=O)c3c1-2` it was 2.5 mg/kg; in that of `O=C(O)c1cc(=O)c2c3c(c(Cl)cc2[nH]1)S(=O)(=O)c1ccccc1-3`, 2.5 mg/kg.
On the same count and under the same terms, in the case of `COc1cc2[nH]c(C(=O)O)cc(=O)c2c2c1S(=O)(=O)c1ccccc1-2` it was 1.25 mg/kg.
Same read-out and setting: in the case of `COc1cc2c(c3c(=O)cc(C(=O)O)[nH]c13)-c1ccccc1S2(=O)=O` it was 1.25 mg/kg.
Regarding `O=C(O)c1cc(=O)c2c3c(cc(Br)c2[nH]1)S(=O)(=O)c1ccccc1-3`, the “MED>50” value was 2.5 mg/kg.
`O=C(O)c1cc(=O)c2c([nH]1)c(Br)cc1c2c2ccccc2[s+]1[O-]` (stereo not drawn): the “MED>50” value turned out to be 2.5 mg/kg.
As to `O=C(O)c1cc(=O)c2cc3c(cc2[nH]1)-c1ccccc1S3(=O)=O`, the “MED>50” value stood at 2.5 mg/kg.
Still for that read-out and setting: in the case of `O=C(O)c1cc(=O)c2c(Cl)c3c(cc2[nH]1)-c1ccccc1S3(=O)=O` it was 0.312 mg/kg.
As to `O=C(O)c1cc(=O)c2cc3c(c(Cl)c2[nH]1)-c1ccccc1S3(=O)=O`, the “MED>50” value is 0.625 mg/kg.
Consider `O=C(O)c1cc(=O)c2cc3c(c(Br)c2[nH]1)-c1ccccc1S3(=O)=O`, for which the “MED>50” value came to 1.25 mg/kg.
Still for that read-out and setting: in the case of `O=C(O)c1cc(=O)c2c(Cl)c3c(c(Cl)c2[nH]1)-c1ccccc1S3(=O)=O` it was 1.25 mg/kg; in that of `Cc1c2c(cc3c(=O)cc(C(=O)O)[nH]c13)S(=O)(=O)c1ccccc1-2`, 1.25 mg/kg.
On to `O=C(O)c1cc(=O)c2cc3sc4ccccc4c3c(Cl)c2[nH]1`, for which the “MED>50” value is >10 mg/kg.
For the molecule `O=C(O)c1cc(=O)c2cc3sc4ccccc4c3c(Br)c2[nH]1`, the “MED>50” value is >10 mg/kg.
Take `CSCc1c2[nH]c(C(=O)O)cc(=O)c2cc2sc3ccccc3c12`: the “MED>50” value is >5 mg/kg.
In the case of `O=C(O)c1cc(=O)c2cc3c(cc2[nH]1)c1ccccc1[s+]3[O-]` (stereo not drawn), the “MED>50” value was 1.25 mg/kg.
`O=C(O)c1cc(=O)c2cc3c(c(Cl)c2[nH]1)c1ccccc1[s+]3[O-]` (stereo not drawn): the “MED>50” value was determined as 1.25 mg/kg.

For another assay, the system named is Rattus norvegicus. As to the kind of experiment: Antiallergic activity in ip dosed Sprague-Dawley rat assessed as compound inhibition of egg albumin/Bordetulla pertusis antibody-induced passive sensitization treated 5 mins before induction by passive cutaneous anaphylaxis assay. In kind it is functional. The following applies: read-out: ID50 (the source's name). The procedure, abridged: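 Rat antiserum against egg albumin, raised with Bordetella pertussis as adjuvant, was injected intradermally into the middorsal skin. Sensitization developed for 24 h. Compound was given ip 5 min before iv egg albumin plus Evans blue, at 10 to 0.156 mg/kg with six rats per dose. Blue-weal area was compared with untreated rats as % inhibition. ID50 was reported with 95% confidence limits.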
For the molecule `O=C(O)c1cc(=O)c2c3c(ccc2[nH]1)S(=O)(=O)c1ccccc1-3`, the ED50 came out at 1.3 mg/kg.
For the molecule `O=C(O)c1cc(=O)c2c(ccc3c2c2ccccc2[s+]3[O-])[nH]1` (stereo not drawn), the ED50 was determined as 0.3 mg/kg.
For the molecule `O=C([O-])c1cc(=O)c2c(OCC(O)COc3cccc4oc(C(=O)[O-])cc(=O)c34)cccc2o1.[Na+].[Na+]` [CROMOLYN SODIUM], the ED50 was 2.6 mg/kg.

A further assay relates to Rattus norvegicus. The assay is described as follows: Ratio of DSCG MED to compound MED for antiallergic activity in ip dosed Sprague-Dawley rat assessed as compound inhibition of egg albumin/Bordetulla pertusis antibody-induced passive sensitization treated 5 mins before induction by passive cutaneous anaphylaxis assay. It counts as functional.
Details: not given
Take `O=C(O)c1cc(=O)c2c(ccc3c2c2ccccc2[s+]3[O-])[nH]1` (stereo not drawn): the Ratio stood at 8.
Take `O=C(O)c1cc(=O)c2c(Cl)c3c(cc2[nH]1)-c1ccccc1S3(=O)=O`: the Ratio worked out at 8.
In the case of `O=C(O)c1cc(=O)c2cc3c(c(Cl)c2[nH]1)-c1ccccc1S3(=O)=O`, the Ratio stood at 4.
